From PubChem BioAssay
Compounds with a hit are over-represented: about 2.2% of the library has one in this group of screens.
GLD-1 RNA inh: GLD-1-TGE RNA interaction inhibition (C. elegans). Q17339. purified GLD-1 + fluorescein TGE RNA, fluorescence polarization. inhibition, % at 5.96 µM. 0.44% of 320,000 active;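 active = percent inhibition above a per-plate cutoff, the plate mean of test compounds plus 3 SD, cut at about 30% in these data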;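 note: 0% = DMSO wells with GLD-1 and probe and 100% = wells lacking GLD-1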
MEX-5 binding: C. elegans MEX-5 TCR-2 RNA binding activity | MEX-5/FITC-TCR2 RNA binding, fluorescence polarization; stronger effect = lower value | activity score (negative = inhibition of binding), % at 10 µM | 0.38% of 300,000 active;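 active = inhibition past about -25% in most replicates, and total fluorescence under double the plate's negative control median, limit read from the data; inconclusive = replicates evenly split on the limit, or fluorescence at least double controls; inactive = too little inhibition in most replicates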;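 note: 0% = DMSO and -100% = 5 µM competing unlabeled TCR2 RNA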
VIM-2 inh: blocks Pseudomonas aeruginosa VIM-2 metallo-beta-lactamase. purified VIM-2, nitrocefin hydrolysis, epi-absorbance fluorescence. inhibition, % at 5.6 µM. 0.89% of 290,000 active. AID 1527;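 active = inhibition above the mean of all tested compounds plus 3 SD, cutoff set per screening run, cut at about 7.5% in these data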;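 note: red hydrolysis product quenches plate fluorescence so inhibitors raise well fluorescence; 0% = enzyme with DMSO and 100% = DMSO without enzyme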
IMP-1 inh: inhibitors of Pseudomonas aeruginosa IMP-1 metallo-beta-lactamase. purified IMP-1, nitrocefin hydrolysis, epi-absorbance fluorescence. inhibition, % at 5.6 µM. 0.45% of 290,000 active. AID 1556;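 active = inhibition above the mean plus 3 SD of all compounds in the same screening run, cut at about 4.5% in these data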;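 note: 0% = IMP-1 with DMSO and 100% = DMSO wells lacking enzyme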
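System: purified IMP-1; amount: IMP-1 0.2 nM before substrate addition; compound: single dose, 5.6 µM; times: 25 °C, 15 min preincubation, 25 min reaction; signal: Epi-absorbance via hydrolysed-nitrocefin quenching of white-plate fluorescence, 480/530 nm, EDTA stop; benchmarks: DMSO with and without IMP-1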
Bcl-xL primary: inhibitors of human Bcl-xL; GST-Bcl-xL / FITC-Bim BH3 peptide fluorescence polarization; 0.7% of 320,000 active; AID 2129; inhibition, % at 10.9 µM;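 active = inhibition above the mean of all tested compounds plus 3 SD, cutoff set per campaign, cut at about 30% in these data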;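 note: 0% = DMSO wells and 100% = unlabeled Bim-BH3 peptide competitor; inhibitors lower millipolarization by displacing the labeled peptide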
Target sequence (Q07817 whole entry, looked up): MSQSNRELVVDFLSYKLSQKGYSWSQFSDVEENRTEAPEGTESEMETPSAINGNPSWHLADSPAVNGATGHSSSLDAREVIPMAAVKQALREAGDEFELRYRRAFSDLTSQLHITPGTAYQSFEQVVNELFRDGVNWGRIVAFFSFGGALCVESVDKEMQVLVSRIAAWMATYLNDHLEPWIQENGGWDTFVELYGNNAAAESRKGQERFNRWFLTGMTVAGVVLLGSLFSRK
EBV gp42 inh: blocks Epstein-Barr virus glycoprotein 42 binding. 0.42% of 220,000 active. AID 1085. inhibition, % (tested at 21.74 µM). Fluorescence polarization binding assay, mP read-out. Q1HVG2; in the data active = inhibition above about 50%
Target sequence (Q1HVG2 whole entry, looked up): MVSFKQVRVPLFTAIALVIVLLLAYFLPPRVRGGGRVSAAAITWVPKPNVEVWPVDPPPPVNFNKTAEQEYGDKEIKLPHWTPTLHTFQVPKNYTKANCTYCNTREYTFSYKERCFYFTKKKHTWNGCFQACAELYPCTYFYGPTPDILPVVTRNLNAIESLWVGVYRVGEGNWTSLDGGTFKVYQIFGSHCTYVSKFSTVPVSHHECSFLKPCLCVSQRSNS
* marks the source's active call; other numbers are inactive results; ? = inconclusive; . = no result given.

SMILES	GLD-1 RNA inh	MEX-5 binding	VIM-2 inh	IMP-1 inh	Bcl-xL primary	EBV gp42 inh
CC1(C)Cc2c(c(-c3ccco3)nc3sc4c(NCCCO)ncnc4c23)CO1	-2.2	-3.5	1.3	9.3*	10.3	-12.5
Cc1ccc(NC(=O)C(c2ccccc2)c2ccccc2)nc1	2.1	0.3	-1.5	-1.0	3.3	.
NS(=O)(=O)c1cccc(C(=O)NC2CCSc3ccccc32)c1 (stereo not drawn)	13.5	-1.8	-1.8	-5.0	2.2	.
O=S(=O)(O)c1cccc2c(N=Nc3ccc(O)c4ncccc34)cccc12	7.8	-92.3*	1.1	-6.9	26.9	.
CCc1c(C(=O)NNC(=S)Nc2ccc(S(=O)(=O)Nc3ncccn3)cc2)csc1C	0.5	-48.1*	-4.4	-3.2	5.0	.
O=C(CN1C(=O)/C(=C2\SC(=S)N(CCS(=O)(=O)O)C2=O)c2ccccc21)Nc1cccc(Br)c1	0.2	-0.4	1.2	12.7*	20.6	.
CCC(c1nnc(SCC(=O)Nc2c(F)cccc2F)n1Cc1ccccc1)N(C)C (stereo not drawn)	2.0	2.8	-1.4	-2.2	3.6	.
Cc1cc2ccccn2c1C(=O)c1ccc(N/N=C/c2ccc(C(=O)O)cc2)c([N+](=O)[O-])c1	.	.	1.5	-1.9	.	65.4*
COc1ccc(-c2nnc3c4ccccc4c(C)nn23)cc1	-2.8	1.8	7.3	-2.0	1.1	-4.8
Brc1ccccc1C1=Nn2c(nnc2-c2ccco2)SC1	-2.0	-0.8	8.0*	-2.5	5.0	-10.5
CCCCn1c(-c2ccc([N+](=O)[O-])cc2)n[nH]c1=S	6.2	-0.4	12.6*	-1.8	-18.9	-12.9
COc1ccc(C(=O)NC2CC2)cc1OC1CCN(C(C)CSC)CC1 (stereo not drawn)	15.1	-11.6	-4.1	-2.9	31.2*	.
CCCCN1CC(=O)N2[C@H]3c4cc(Cl)ccc4OC[C@@H]3[C@H](C(=O)OCC)[C@]2(C)C1=O	-1.8	.	.	.	-2.7	.
O=C(NN1C(=O)c2ccccc2NC1c1ccccn1)c1ccc(Br)cc1 (stereo not drawn)	-0.6	-30.0*	-3.7	-2.4	0.7	-19.1
CCc1nc2ccccc2n1CC(=O)OCC(=O)N(CC(C)C)c1c(N)n(Cc2ccccc2)c(=O)[nH]c1=O	6.7	0.8	.	.	-13.4	.
CNC[C@H](CC1CCCCC1)NC[C@H](Cc1ccccc1)NCCC12CC3CC(CC(C3)C1)C2	3.4	35.7	1.9	15.7*	3.8	.
COCCN(C(=O)Cn1c(C(F)(F)F)nc2ccccc21)c1c(N)n(Cc2ccccc2)c(=O)[nH]c1=O	6.9	1.1	-1.7	-3.2	1.7	.
COc1cccc(CNC(=O)c2ccncc2)c1	-9.5	0.2	-0.8	0.7	2.1	.
CCSC1=N/C(=C\c2ccc(-c3ccccc3[N+](=O)[O-])o2)C(=O)S1	47.6*	-7.0	4.7	0.9	74.2*	28.9
Oc1ccc(C2C=C(c3ccc(F)cc3)Nc3ncnn32)cc1 (stereo not drawn)	.	-8.7	-0.1	-2.1	.	17.2
O=C(COc1coc(CN2CCc3ccccc3C2)cc1=O)Nc1cccc(Cl)c1	-4.0	2.0	.	.	2.9	.
CSc1nsc(SCC(=O)Nc2ccc(F)cc2F)n1	0.5	-3.5	1.6	-2.6	2.2	.
CCn1c(SCC(=O)O)nc2sc3c(c2c1=O)CCC3	-0.6	-3.9	-1.7	-1.4	11.3	-14.8
CC(C)c1ccc(C2C(C#N)=C(N)N3C(=C2C#N)Sc2ccccc23)cc1 (stereo not drawn)	-9.5	-120.4*	-0.5	2.6	-1.6	-33.9
COc1ccc(-n2c(N)c(C#N)c3ccc([N+](=O)[O-])cc3c2=O)cc1	8.0	-5.0	-3.2	-3.7	19.3	52.0*
O=C(O)c1ccc(-c2ccco2)n1Cc1ccccc1	7.4	0.2	1.9	8.8*	5.3	-14.2
COc1ccc(Br)c2oc(SC)cc(=O)c12	0.8	-3.8	9.2*	-5.9	14.2	-7.0
CCC1=C/C(=C/N(C)c2ccccc2)C(=O)S1	29.4	-7.3	2.6	6.1*	31.1*	8.0
O=S(=O)(Nc1ccc2c3c(cccc13)CC2)c1ccc(F)cc1	-5.3	4.2	-0.3	7.8*	9.6	-2.7
CSc1nc(SCC(=O)O)c2sc3nc(-c4ccccc4)c4c(c3c2n1)CCC4	.	-3.6	-1.0	64.4*	.	53.2*
